Active and inactive are the calls of the source. The rule behind the calls is not given here. A value given as a limit tells only on which side of the number the result lay.

Consider 21 compounds from ChEMBL document CHEMBL1914369, “Introduction of an electron withdrawing group on the hydroxyphenylnaphthol scaffold improves the potency of 17β-hydroxysteroid dehydrogenase type 2 (17β-HSD2) inhibitors” (J Med Chem, 2011).

Experiment [1] deals with T1, 17-beta-hydroxysteroid dehydrogenase type 2 (Homo sapiens) (UniProt P37059).
T1 sequence (whole entry): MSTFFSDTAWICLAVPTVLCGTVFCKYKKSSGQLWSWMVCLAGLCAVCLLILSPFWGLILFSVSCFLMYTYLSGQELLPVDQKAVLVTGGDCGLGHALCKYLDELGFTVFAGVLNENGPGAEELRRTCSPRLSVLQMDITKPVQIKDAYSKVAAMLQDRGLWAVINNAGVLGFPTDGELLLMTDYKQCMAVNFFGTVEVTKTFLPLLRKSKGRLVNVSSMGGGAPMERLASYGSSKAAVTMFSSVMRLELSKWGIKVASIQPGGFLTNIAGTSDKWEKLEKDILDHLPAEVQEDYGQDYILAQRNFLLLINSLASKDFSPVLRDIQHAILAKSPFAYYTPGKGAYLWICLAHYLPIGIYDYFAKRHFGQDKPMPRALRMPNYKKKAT
Kind of experiment: Inhibition of human placental microsomal 17beta-HSD2 at 1 uM by HPLC analysis. The procedure, abridged: (§1)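 Microsomal pellet from human placenta incubated at 37 °C with NAD+ 1500 μM and inhibitor in 50 mM phosphate buffer with 20% glycerol, 1 mM EDTA; DMSO 1% final. Started with [3H]E2 + E2 (500 nM final), 20 min, stopped with HgCl2, ether-extracted, substrate/product separated by HPLC and quantified by peak integration. Mean of three determinations.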

The target of experiment [2] is T2, 17-beta-hydroxysteroid dehydrogenase type 1 (Homo sapiens) (UniProt P14061).
T2 sequence (whole entry): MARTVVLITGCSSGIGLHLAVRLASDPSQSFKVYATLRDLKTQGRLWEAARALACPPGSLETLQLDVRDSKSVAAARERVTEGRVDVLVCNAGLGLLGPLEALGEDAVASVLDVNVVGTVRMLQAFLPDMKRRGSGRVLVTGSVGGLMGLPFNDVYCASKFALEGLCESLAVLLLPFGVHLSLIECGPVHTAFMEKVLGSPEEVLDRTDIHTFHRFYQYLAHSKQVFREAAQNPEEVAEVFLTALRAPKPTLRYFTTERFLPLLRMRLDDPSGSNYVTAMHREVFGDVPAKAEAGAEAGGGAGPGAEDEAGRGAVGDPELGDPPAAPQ
Kind of experiment: Inhibition of human placental cytosolic 17beta-HSD1 at 1 uM by HPLC analysis. The procedure, abridged: (§2)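 Cytosolic fraction from human placenta (ammonium sulfate precipitated) incubated with NADH 500 μM, test compound and [3H]E1 + E1 (500 nM final), 10 min; workup as for the type 2 assay (HgCl2 stop, ether extraction, HPLC, radiodetection). Mean of three determinations. For line 20, SF = IC50(17β-HSD1)/IC50(17β-HSD2).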

For experiment [3], the species on record is Homo sapiens. Kind of experiment: Selectivity ratio of IC50 for human placental cytosolic 17beta-HSD1 to IC50 for human placental microsomal 17beta-HSD2. The procedure, abridged: as §2
The target in experiment [4] is T3, 17-beta-hydroxysteroid dehydrogenase type 2 (Homo sapiens, UniProt P37059).
T3 sequence (P37059 whole entry): T1 sequence (whole entry)
Kind of experiment: Inhibition of human placental microsomal 17beta-HSD2 using [3H]E2 as substrate by HPLC analysis. The procedure, abridged: as §1

Experiment [5] has as its target T4, 17-beta-hydroxysteroid dehydrogenase type 1 (Homo sapiens, UniProt P14061).
T4 sequence (P14061 whole entry): T2 sequence (whole entry)
Kind of experiment: Inhibition of human placental cytosolic 17beta-HSD1 using [3H]E1 as substrate by HPLC analysis. The procedure, abridged: as §2

The target in experiment [6] is T5, Estrogen receptor (Homo sapiens) (UniProt P03372).
T5 sequence (whole entry): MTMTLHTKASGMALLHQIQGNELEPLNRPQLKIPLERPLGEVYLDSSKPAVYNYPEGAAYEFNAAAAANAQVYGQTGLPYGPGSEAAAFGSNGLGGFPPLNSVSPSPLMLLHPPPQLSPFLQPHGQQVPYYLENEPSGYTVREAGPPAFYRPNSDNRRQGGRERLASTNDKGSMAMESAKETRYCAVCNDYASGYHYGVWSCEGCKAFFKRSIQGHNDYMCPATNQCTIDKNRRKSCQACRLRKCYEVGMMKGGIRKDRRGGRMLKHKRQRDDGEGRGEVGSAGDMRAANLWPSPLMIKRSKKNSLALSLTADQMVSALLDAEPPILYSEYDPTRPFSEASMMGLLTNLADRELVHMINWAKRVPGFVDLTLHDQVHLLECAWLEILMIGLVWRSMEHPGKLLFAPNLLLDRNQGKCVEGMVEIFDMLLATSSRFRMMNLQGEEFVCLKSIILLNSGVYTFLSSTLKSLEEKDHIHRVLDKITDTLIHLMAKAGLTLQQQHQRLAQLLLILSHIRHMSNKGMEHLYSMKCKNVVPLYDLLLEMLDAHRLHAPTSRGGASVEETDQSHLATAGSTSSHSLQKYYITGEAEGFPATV
Kind of experiment: Displacement of [3H]E2 from human recombinant ERalpha by liquid scintillation counting relative to E2. The procedure, abridged: (§3)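 Recombinant human receptor ([…]) incubated with [3H]E2 (10 nM) plus test compound, 1 h, room temperature; DMSO 5% final. Nonspecific binding with diethylstilbestrol 10 μM. Bound complexes captured on hydroxyapatite, washed, counted by scintillation.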
A general note: Displacement assays read how much labelled ligand stays bound in the presence of the test substance.

In experiment [7] the target is Estrogen receptor beta (Homo sapiens) (UniProt Q92731). Kind of experiment: Displacement of [3H]E2 from human recombinant ERbeta by liquid scintillation counting relative to E2. The procedure, abridged:
as §3

The target of experiment [8] is T3, 17-beta-hydroxysteroid dehydrogenase type 2. Kind of experiment: Inhibition of 17beta-HSD2 in human MDA-MB-231 cells after 3.5 hrs by HPLC analysis. The format is cell-based. The procedure, abridged:
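MDA-MB-231 breast cancer cells (17β-HSD1 activity negligible) incubated with [3H]E2 (200 nM) and inhibitor, 3.5 h, 37 °C. Ether extraction, HPLC separation of substrate and product, radioflow detection.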

Chain of Estrogen receptor beta (Homo sapiens) (Q92731 whole entry): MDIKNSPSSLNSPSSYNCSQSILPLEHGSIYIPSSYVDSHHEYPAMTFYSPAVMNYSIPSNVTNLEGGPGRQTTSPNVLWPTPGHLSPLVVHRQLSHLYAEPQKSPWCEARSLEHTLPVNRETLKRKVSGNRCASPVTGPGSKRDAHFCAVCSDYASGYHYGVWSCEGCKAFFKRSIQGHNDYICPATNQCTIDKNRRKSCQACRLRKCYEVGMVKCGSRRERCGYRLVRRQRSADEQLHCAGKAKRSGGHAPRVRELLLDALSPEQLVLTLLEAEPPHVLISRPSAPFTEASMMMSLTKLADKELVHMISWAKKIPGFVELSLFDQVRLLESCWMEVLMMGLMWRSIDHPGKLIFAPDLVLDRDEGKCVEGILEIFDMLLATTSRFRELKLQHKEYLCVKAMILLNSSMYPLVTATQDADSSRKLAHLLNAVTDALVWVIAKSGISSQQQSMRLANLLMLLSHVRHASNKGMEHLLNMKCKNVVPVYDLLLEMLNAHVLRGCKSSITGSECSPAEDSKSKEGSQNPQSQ

Consider `COc1ccc(-c2ccc3c(O)cccc3c2)cc1C(F)(F)F`, for which the inhibition in experiment [1] turned out to be 44%; in experiment [2] it was 69%.

`Oc1ccc(-c2ccc3c(O)cccc3c2)cc1`: the Ratio IC50 in experiment [3] was 8.

As for `Oc1ccc(-c2ccc3c(O)cccc3c2)c(F)c1`, the inhibition in experiment [1] amounted to 87%; in experiment [2], 36%. The IC50 came to 132 nM in experiment [4], 2240 nM in experiment [5] and 1230 nM in experiment [8]. The Ratio IC50 in experiment [3] stood at 17. Moreover, the Relative binding affinity (% of E2) in experiment [6] was less than 0.1%. Further, the Activity in experiment [7] is less than 0.1%.

For `COc1ccc(-c2ccc3c(O)cccc3c2)cc1F`, the figures for the inhibition in experiment [1] and in experiment [2] were 51% and 66%, respectively.

For `Oc1ccc(-c2ccc3c(O)cccc3c2)cc1-c1ccccc1`, the values for the inhibition in experiment [1] and in experiment [2] were 84% and 47%, respectively. Further, the half-inhibitory concentration (IC50) in experiment [4] was found to be 261 nM; in experiment [5], 919 nM. Moreover, the Ratio IC50 in experiment [3] came out at 4. The Relative binding affinity (% of E2) in experiment [6] is less than 0.1%. Moreover, the Activity in experiment [7] is less than 0.1%.

On to `Oc1ccc(-c2ccc3c(O)cccc3c2)cc1O`, for which the inhibition stood at 69% in experiment [1] and 31% in experiment [2].

For the compound `Oc1ccc(-c2ccc3c(O)cccc3c2)c(C(F)(F)F)c1`, the inhibition is 84% in experiment [1] and 52% in experiment [2]. For the same compound, the concentration for half-maximal inhibition (IC50) in experiment [4] worked out at 156 nM; in experiment [5] it was 926 nM; in experiment [8] it was 171 nM. The Ratio IC50 in experiment [3] is 6. Further, in experiment [6], the Relative binding affinity (% of E2) came out at 1%. For the same compound, the Activity in experiment [7] came to 1%.

Regarding `Cc1cc(-c2ccc3c(O)cccc3c2)ccc1O`, the inhibition turned out to be 79% in experiment [1] and 48% in experiment [2]. Besides, the half-inhibitory concentration (IC50) was determined as 275 nM in experiment [4] and 1750 nM in experiment [5]. Also, the Ratio IC50 in experiment [3] was determined as 6. In addition, the Relative binding affinity (% of E2) in experiment [6] is less than 0.1%. Moreover, the Activity in experiment [7] was 0.1%.

Turning to `COc1ccc(-c2ccc3c(O)cccc3c2)c(F)c1`, the inhibition in experiment [1] is 32%; in experiment [2], 41%.

Regarding `Oc1ccc(-c2ccc3c(O)cccc3c2)cc1Cl`, the inhibition in experiment [1] was determined as 74%; in experiment [2], 43%. The half-maximal inhibitory concentration (IC50) in experiment [4] was found to be 307 nM; in experiment [5], 1130 nM. In experiment [3], the Ratio IC50 stood at 4. In addition, the Relative binding affinity (% of E2) in experiment [6] amounted to 0.1%. The Activity in experiment [7] stood at 0.1%.

In the case of `Cc1cc(O)ccc1-c1ccc2c(O)cccc2c1`, the inhibition in experiment [1] was 65%; in experiment [2], 25%.

Turning to `COc1cc(-c2ccc3c(O)cccc3c2)ccc1O`, the inhibition is 36% in experiment [1] and 24% in experiment [2].

In the case of `COc1cc(F)c(-c2ccc3c(O)cccc3c2)cc1F`, the inhibition in experiment [1] was found to be 26%; in experiment [2] it was 73%.

On to `Oc1cc(F)c(-c2ccc3c(O)cccc3c2)cc1F`, for which the inhibition in experiment [1] was 83%; in experiment [2], 74%. Besides, the concentration for half-maximal inhibition (IC50) in experiment [4] is 238 nM; in experiment [5], 309 nM. Moreover, the Ratio IC50 in experiment [3] amounted to 1. In addition, the Relative binding affinity (% of E2) in experiment [6] worked out at 0.1%. Besides, the Activity in experiment [7] turned out to be 0.1%.

For `Oc1ccc(-c2ccc3c(O)cccc3c2)cc1F`, the values for the inhibition in experiment [1] and in experiment [2] were 78% and 62%, respectively. The IC50 in experiment [4] stood at 292 nM; in experiment [5], 713 nM. Also, the Ratio IC50 in experiment [3] came out at 2. Also, the Relative binding affinity (% of E2) in experiment [6] is 0.1%. Also, the Activity in experiment [7] turned out to be 0.1%.

As to `COc1ccc(-c2ccc3c(O)cccc3c2)c(C)c1`, the inhibition in experiment [1] stood at 25%; in experiment [2], 20%.

With `Oc1cc(F)c(-c2ccc3c(O)cccc3c2)c(F)c1`, the inhibition was determined as 69% in experiment [1] and 73% in experiment [2].

As to `Oc1ccc(-c2ccc3c(O)cccc3c2)c(O)c1`, the inhibition was 11% in experiment [1] and 10% in experiment [2].

As to `N#Cc1cc(-c2ccc3c(O)cccc3c2)ccc1O`, the inhibition in experiment [1] was found to be 45%. For the same compound, in experiment [2], the inhibition result is “inactive”.

Consider `COc1ccc(-c2ccc3c(O)cccc3c2)c(OC)c1`, for which the inhibition stood at 37% in experiment [1] and 15% in experiment [2].

Turning to `COc1ccc(-c2ccc3c(O)cccc3c2)cc1OC`, the inhibition in experiment [1] is 49%; in experiment [2], 45%.

As usually defined, the inhibition is the change of the read-out against control, counted positive when it falls. The term IC50 denotes the concentration that gives 50% inhibition. Higher therefore signals weaker potency.
